Experiments:
Assay type in all cases: functional
[1] = target: T1, Serotonin 3 (5-HT3) receptor (Rattus norvegicus) (UniProt P35563+Q9JJ16); experiment: The compound was evaluated for the inhibition of the von Bezold-Jarisch reflex in rat administered intravenously
Method in brief: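 Urethane-anesthetized rats; serotonin bolus 0.03 mg/kg iv (femoral vein) gives control reflex bradycardia. After heart rate returns to baseline (within 5 min), test compound iv as free base in dilute acid (≤1% HCl). Serotonin challenge repeated after 15 min. Percent inhibition of bradycardia at three doses, n ≥ 3 each. ED50 from mean values.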

[2] = target: T1, Serotonin 3 (5-HT3) receptor (Rattus norvegicus); experiment: The compound was evaluated for the inhibition of the von Bezold-Jarisch reflex in rat administered orally
Method in brief: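 Overnight-fasted rats gavaged with compound (free base in ≤1% HCl, 5 mL/kg). Urethane anesthesia 45 min later. Serotonin bolus 0.03 mg/kg iv 15 min after anesthesia. Saline-dosed rats as controls. Percent inhibition of reflex bradycardia at three doses, n ≥ 3 each. ED50 from mean values.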

[3] = target: T1, Serotonin 3 (5-HT3) receptor (Rattus norvegicus); experiment: Selectivity ratio of peroral vs intravenous delivery

Row | Compound | ED50 [1] [mg/kg] | ED50 [2] [mg/kg] | Ratio [3]
1 | CN1C2CCC1CC(NC(=O)c1n[nH]c3ccccc13)C2 (stereo unspecified) | 0.002 | 0.02 | 10
2 | CN1C2CCCC1CC(NC(=O)c1nn(C)c3ccccc13)C2 (stereo unspecified) | – | – | 15
3 | CN1[C@@H]2CC[C@H]1C[C@@H](OC(=O)c1c[nH]c3ccccc13)C2 | 0.004 | 0.2 | 50
4 | CN1C2CCC1CC(OC(=O)c1[nH]nc3ccccc13)C2 (stereo unspecified) | 0.003 | 0.2 | 66
5 | CN1C2CCC1CC(NC(=O)c1c3ccccc3nn1C)C2 (stereo unspecified) | > 0.01 | – | –
